Bioassay records from PubChem.
Sampled rows, rich in hits. Any-hit rate of the full collection: about 2.2%.
Dynein transport: blocks dynein driven cargo transport along microtubules; 3617.4 mouse cells, GR-EGFP nuclear translocation imaging; test concentration mostly 20 µM; stimulated with dexamethasone, 1 µM; stronger effect = lower value; 220,000 compounds, 0.47% hits; AID 1381; z-score, hits read low;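 active means plate z-score of nuclear minus cytoplasmic receptor signal below a set negative limit, without overly bright fluorescence or cell loss, cut at about -3.5 in these data, passing the limit was not always enough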;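 further: z-score of nuclear minus cytoplasmic ring GR-EGFP intensity difference per well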
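Buffer or medium: tet-free, stripped-serum medium; Also added: dexamethasone, 1.0 µM final; Technique: high-content fluorescence imaging after fixation; Times: 48 h induction, 1 h compound, 30 min dex at 37 °C; Read-out: per-cell GR-EGFP intensity, nucleus versus surrounding cytoplasmic ring, well-averaged.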
PTEN del growth: PTEN-deleted cell growth suppression. AID 827. HCT116 PTEN-null viability, CellTiter-Glo, 60 h; stronger effect = lower value. viability, % at 10 µM. 140,000 compounds, 1.2% hits;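 active means viability at or below a set limit, 4 SD under the median of all tested compounds, cut at about 3.7% in these data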;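 further: PTEN knockout HCT116 line with beta catenin targeted HCT116 as companion control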
bCat KO growth: beta-catenin-lacking colon tumor cell growth suppression | 140,000 compounds, 1.5% hits | HCT116 beta-catenin knockout viability, CellTiter-Glo, 60 h; stronger effect = lower value | viability, % at 10 µM | AID 818;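 active means viability at or under a set limit, the compound median less 4 SD, cut at about 6% in these data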
Autophagy mod: modulators of autophagy; calls only at 10 µM (by protocol); 190,000 compounds, 0.98% hits; AID 463193; MEF GFP-LC3 puncta imaging; test concentration mostly 10 µM;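 active means percentage of spot-positive cells more than 3 SD above its plate mean, without a fluorescence outlier flag or 80% toxicity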
sdo1 growth: sdo1-depleted yeast growth rescue | AID 817 | z-score at 10 µM | S. cerevisiae sdo1-depleted JHY4D growth rescue, OD600 30 h; stronger effect = higher value; pdr5 snq2 efflux-pump mutant strain | 140,000 compounds, 0.21% hits;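 active means z-score above 3 at both the 24 hr and the 30 hr optical density reads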
Each line names hits and unclear results; the compound was inactive in the other large screens; ! = not active in a repeat.

Cc1ccc(C)c(N2CCN(CCCNC(=O)Cn3cccc3C(=O)c3ccccc3)CC2)c1	Autophagy mod active (no result: PTEN del growth, bCat KO growth, sdo1 growth)
O=C(CNc1ccccc1OC(F)F)N1CCc2ccccc21	none (no result: PTEN del growth, bCat KO growth, sdo1 growth)
CCN(CC)S(=O)(=O)c1cc(C(=O)Nc2cc(Cl)ccc2N2CCN(C)CC2)ccc1Cl	PTEN del growth 0.5, bCat KO growth 0.6
CCCOC(=O)c1ccc(Oc2c(-c3ccc(OC)cc3O)n[nH]c2C)cc1	bCat KO growth 3.5
Cc1[nH]c(=O)c(C(=O)/C=C/c2ccccc2F)c2c1CCCC2	PTEN del growth 3.4, bCat KO growth 3.9
COc1ccc(S(=O)(=O)N2CCC(N3CCN(c4ccccc4OC)CC3)CC2)cc1	none (no result: PTEN del growth, bCat KO growth, Autophagy mod, sdo1 growth)
CC(C)[C@H](NC(=O)NCc1ccco1)C(=O)O	none
Cc1ccc(Cl)cc1N1CCN(C(=O)c2cn(C)c(=O)c3c2c2ccccc2n3C)CC1	PTEN del growth 1.3, bCat KO growth 1.4
COCCNC(=O)CS(=O)Cc1nc(-c2ccc(OC)cc2)oc1C (centres undefined)	Autophagy mod active
N#CC(C(=S)Nc1ccccc1)c1nc2ccccc2[nH]1 (centres undefined)	none (no result: PTEN del growth, bCat KO growth, Autophagy mod, sdo1 growth)
COc1ccccc1/C=N\Nc1ccccc1[N+](=O)[O-]	none (no result: PTEN del growth, bCat KO growth, Autophagy mod, sdo1 growth)
CCn1nc(-c2ccccc2)c2nc3ccccc3nc21	Autophagy mod active
COc1ccc2nc(N3C(=O)CNC3=S)sc2c1	none (no result: PTEN del growth, bCat KO growth, Autophagy mod, sdo1 growth)
CCN(CC)C(=O)Cn1c(=O)c2ccccc2n2c(=S)sc(-c3cccc(C)c3)c12	Autophagy mod active
CC(C)c1ccccc1NC1=CC(=O)CC(C)(C)C1	none
O=C(Cc1cccs1)N=Nc1c(O)[nH]c2ccccc12	none (no result: PTEN del growth, bCat KO growth, Autophagy mod, sdo1 growth)
CN1/C(=C/C(=O)c2nc(S(C)(=O)=O)ncc2Cl)C(C)(C)c2ccccc21	PTEN del growth 2.6, bCat KO growth 2.0
CC(C)Nc1nnc(Sc2ccc(Cl)cc2[N+](=O)[O-])s1	none
COc1ccc(N=N/C(=C\O)C(=O)c2cccs2)cc1	none (no result: PTEN del growth, bCat KO growth, sdo1 growth)
COc1ccc(-c2nc3scc(-c4ccc(OC)c(OC)c4)c3c(=O)o2)cc1	Autophagy mod active
COc1ccc(CCN(C(=O)C(F)(F)F)C(C(=O)NC2CCCC2)c2cccs2)cc1 (centres undefined)	none
CC(C)(C)c1ccc(OCCNC(=O)c2ncn[nH]2)cc1	none
Cc1ccc(NC(=O)Cn2nnc(-c3ccccc3NC(=O)c3cccs3)n2)cc1	PTEN del growth 3.4, bCat KO growth 4.0, Autophagy mod active
COc1ccccc1/C=C1\CCCC2=C1Nc1nnnn1C2c1ccccc1OC (centres undefined)	PTEN del growth 1.7, bCat KO growth 4.0
CC(=O)N(c1c(C)n(C)n(-c2ccccc2)c1=O)C1(C(=O)NC2CCCCC2)CCCCC1	none
Cc1nn(C)c(C)c1CNC(=O)c1cc2n(n1)C(C(F)(F)F)CC(c1cccs1)N2 (centres undefined)	none
CN(C)c1ccc(/C=C/c2ccc3ccccc3[n+]2C)cc1	PTEN del growth 2.0, bCat KO growth 2.1, Autophagy mod active
CC(=O)Nc1cc(OC(C)=O)c2nonc2c1OC(C)=O	Dynein transport -5.1 (no result: PTEN del growth, bCat KO growth, sdo1 growth)
FC(F)(F)c1nnc2c(Sc3ccc(Cl)cc3)nc3ccccc3n12	bCat KO growth 2.8
COc1ccc(CNc2nc3nc(C)cc(C)n3n2)cc1	none
COC(=O)C(NC(C)=O)(Nc1nc2c(C)cc(C)cc2s1)C(F)(F)F (centres undefined)	none
CCOc1cc(CNC(C)(C)CO)cc(Br)c1OCc1ccc(Cl)cc1Cl	PTEN del growth 0.8, bCat KO growth 0.8
Cc1ccc(N=Cc2c(O)n(-c3ccc4c(c3)OCO4)c(=O)c3ccccc23)cc1	Autophagy mod active
Cc1ccccc1C(=O)Nc1cc(S(=O)(=O)N2CCCCC2)ccc1N1CCN(C)CC1	none
CCOc1ccc(-n2nnnc2-c2nc3ccccc3s2)cc1	PTEN del growth 3.1, bCat KO growth 3.3
CC12CC3(C)CC(C)(C1)CC(C(=O)Nc1nn[nH]n1)(C2)C3	none
CCOc1ccccc1NC(=O)/C=C/c1ccccc1[N+](=O)[O-]	none
Cc1ccc2c(c1)/C(=N/OS(=O)(=O)c1ccccc1)CCS2	none (no result: PTEN del growth, bCat KO growth, sdo1 growth)
CCOC(=O)/C(C#N)=C/c1cn(CCC(=O)O)nc1-c1ccc(Cl)cc1	none
CCOc1cc(CNc2ccc(O)cc2)cc(Br)c1OCc1ccccc1F	bCat KO growth 4.0
CCCS(=O)(=O)Nc1c(C(=O)O)[nH]c2ccc(OC)cc12	none (no result: PTEN del growth, bCat KO growth, Autophagy mod, sdo1 growth)
N#Cc1c(NC(=S)NC(=O)c2ccccc2)sc2c1CCN(CCc1ccccc1)C2	Autophagy mod active
O=C(CN1CCOCC1)NN1CC(=O)N(c2ccc(Cl)cc2)CC1=O	none (no result: PTEN del growth, bCat KO growth, Autophagy mod, sdo1 growth)
O=C1/C(=C/c2ccccc2)Nc2ccccc21	none
COc1ccc(/C=N/NC(=O)CCNc2n[nH]c(=O)[nH]c2=O)c(OC)c1	Autophagy mod active (no result: PTEN del growth, bCat KO growth, sdo1 growth)
COc1ccc(C2CCCN2C(=O)Nc2ccc(Cl)cc2)cc1OC (centres undefined)	Autophagy mod active
Cc1cc(Nc2ccccc2)nn1C(=O)c1ccccc1	PTEN del growth 1.2, bCat KO growth 1.5
O=C(/C(=C/O)N=Nc1ccc(Cl)cc1)c1ccncc1	PTEN del growth 0.8, bCat KO growth 0.6
Cc1ccc(C(C#N)c2ccc3c(C(F)(F)F)cc(C(F)(F)F)nc3n2)cc1 (centres undefined)	Autophagy mod active
O=C(CSc1ccc2ccccc2c1)Nc1ccc(S(=O)(=O)Nc2nccs2)cc1	none
COc1ccccc1-c1cc(C(F)(F)F)nc(N2CCCC2)n1	none
COc1ccccc1-c1ccc(NC2CCCC2)nn1	none
COc1ccc(N2CCN(c3nc(NC(C)(C)C)nc(N4CCCCC4)n3)CC2)cc1	none
Cc1ccc(NC(=O)N(Cc2ccc3c(c2)OCO3)Cc2cc3cc4c(cc3[nH]c2=O)OCCO4)cc1	Autophagy mod active
CCOc1ccc2c(c1)C(c1ccc(C)cc1)=NNC(c1ccc(OC)cc1)=N2	none
O=c1oc2cc(Oc3c([N+](=O)[O-])cc(C(F)(F)F)cc3[N+](=O)[O-])ccc2c2c1CCCC2	Dynein transport -3.8
Cc1ccc(NC(=O)c2cc(NC(=O)c3ccco3)ccc2N2CCOCC2)cc1Cl	Autophagy mod active
Cc1c2cc(O)c(=O)cc-2oc2cc(O)c(O)cc12	Dynein transport -5.3!
COc1ccc(N2C3=C(CC4=C2CCCC4=O)C(=O)CCC3)cc1	none
O=C1/C(=C/c2ccccc2)NC(=S)N1C(c1ccccc1)c1ccccc1	Autophagy mod active
Cn1c(-c2c(N)n(CCCc3ccccc3)c3nc4ccccc4nc23)nc2ccccc21	Autophagy mod active
COc1ccc(C(C(=O)NC2CCCCC2)N(C(=O)CCl)c2ccc(OC)cc2)cc1 (centres undefined)	PTEN del growth 0.8, bCat KO growth 1.4
COC(=O)C1=C(NC(=O)c2ccccc2C)CCS1	Autophagy mod active (no result: PTEN del growth, bCat KO growth, sdo1 growth)
CCOc1cccc(CNCCO)c1OCc1ccc(Cl)cc1	none
